Experimental data published in ChEMBL document CHEMBL3525942, “Disposition and metabolism of [14C]SB-649868, an orexin 1 and 2 receptor antagonist, in humans” (Drug Metab Dispos, 2011).

How the values were obtained:
[1] = Drug level in human feces treated with [14C]SB-649868 at 30 mg, po single dose by HPLC-MSn analysis; conditions: in vivo
[2] = Drug level in human urine treated with [14C]SB-649868 at 30 mg, po single dose after 0 to 72 hrs by HPLC-MSn analysis; conditions: in vivo, 0-72 h
[3] = tested on: Homo sapiens; assay: Total drug excretion in human at 30 mg, po single dose measured at 0 to 120 hrs; assay type: ADME, organism-based; parameters: dosed compound name [14C]SB-649868; conditions: in vivo
Method in brief: (§1)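 After one oral 30 mg [14C] dose in eight healthy men, urine was collected at 0–6, 6–12 and 12–24 h, then every 24 h to 216 h. Feces were collected every 24 h to 216 h and homogenized 1:1 with water. Radioactivity was counted by LSC in triplicate aliquots. Results given as cumulative % of dose, mean (S.D.).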

[4] = tested on: Homo sapiens; assay: Total drug excretion in human at 30 mg, po single dose measured at 0 to 144 hrs; assay type: ADME, organism-based; parameters: dosed compound name [14C]SB-649868; conditions: in vivo
Method in brief: as §1

[5] = tested on: Homo sapiens; assay: Total drug excretion in human at 30 mg, po single dose measured at 0 to 168 hrs; assay type: ADME, organism-based; parameters: dosed compound name [14C]SB-649868; conditions: in vivo
Method in brief: as §1

[6] = tested on: Homo sapiens; assay: Total drug excretion in human at 30 mg, po single dose measured at 0 to 192 hrs; assay type: ADME, organism-based; parameters: dosed compound name [14C]SB-649868; conditions: in vivo
Method in brief: as §1

[7] = tested on: Homo sapiens; assay: Total drug excretion in human at 30 mg, po single dose measured at 0 to 216 hrs; assay type: ADME, organism-based; parameters: dosed compound name [14C]SB-649868; conditions: in vivo
Method in brief: as §1

[8] = tested on: Homo sapiens; assay: AUC (0 to infinity) in human plasma assessed as total radioactivity at 30 mg, po single dose; assay type: ADME, organism-based; parameters: dosed compound name [14C]SB-649868; conditions: in vivo
Method in brief: (§2)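 Eight healthy men given one oral capsule of [14C] drug, 30 mg (approx. 70 µCi), with 160 ml water. Blood in K-EDTA tubes from pre-dose to 96 h, chilled and spun at 4°C. Plasma read by LSC in triplicate 0.25 ml aliquots, quench-corrected and background-subtracted. Noncompartmental analysis: Cmax and tmax read from the data, t1/2 = ln2/λz, AUC by linear-up/log-down trapezoids. Geometric means.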

[9] = tested on: Homo sapiens; assay: AUC (0 to t) in human plasma assessed as total radioactivity at 30 mg, po single dose; assay type: ADME, organism-based; parameters: dosed compound name [14C]SB-649868; conditions: in vivo
Method in brief: as §2

[10] = tested on: Homo sapiens; assay: Cmax in human plasma assessed as total radioactivity at 30 mg, po single dose; assay type: ADME, organism-based; parameters: dosed compound name [14C]SB-649868; conditions: in vivo
Method in brief: as §2

[11] = tested on: Homo sapiens; assay: Tmax in human plasma assessed as total radioactivity at 30 mg, po single dose; assay type: ADME, organism-based; parameters: dosed compound name [14C]SB-649868; conditions: in vivo
Method in brief: as §2

[12] = tested on: Homo sapiens; assay: Apparent half life in human plasma assessed as total radioactivity at 30 mg, po single dose; assay type: ADME, organism-based; parameters: dosed compound name [14C]SB-649868; conditions: in vivo
Method in brief: as §2

[13] = Drug excretion in human urine at 30 mg, po single dose measured at 0 to 6 hrs; assay type: ADME, organism-based; parameters: dosed compound name [14C]SB-649868; conditions: in vivo
Method in brief: as §1

[14] = Drug excretion in human urine at 30 mg, po single dose measured at 0 to 12 hrs; assay type: ADME, organism-based; parameters: dosed compound name [14C]SB-649868; conditions: in vivo
Method in brief: as §1

[15] = Drug excretion in human urine at 30 mg, po single dose measured at 0 to 24 hrs; assay type: ADME, organism-based; parameters: dosed compound name [14C]SB-649868; conditions: in vivo
Method in brief: as §1

[16] = Drug excretion in human urine at 30 mg, po single dose measured at 0 to 48 hrs; assay type: ADME, organism-based; parameters: dosed compound name [14C]SB-649868; conditions: in vivo
Method in brief: as §1

[17] = Drug excretion in human urine at 30 mg, po single dose measured at 0 to 72 hrs; assay type: ADME, organism-based; parameters: dosed compound name [14C]SB-649868; conditions: in vivo
Method in brief: as §1

[18] = Drug excretion in human urine at 30 mg, po single dose measured at 0 to 96 hrs; assay type: ADME, organism-based; parameters: dosed compound name [14C]SB-649868; conditions: in vivo
Method in brief: as §1

[19] = Drug excretion in human urine at 30 mg, po single dose measured at 0 to 120 hrs; assay type: ADME, organism-based; parameters: dosed compound name [14C]SB-649868; conditions: in vivo
Method in brief: as §1

[20] = Drug excretion in human urine at 30 mg, po single dose measured at 0 to 144 hrs; assay type: ADME, organism-based; parameters: dosed compound name [14C]SB-649868; conditions: in vivo
Method in brief: as §1

[21] = Drug excretion in human urine at 30 mg, po single dose measured at 0 to 168 hrs; assay type: ADME, organism-based; parameters: dosed compound name [14C]SB-649868; conditions: in vivo
Method in brief: as §1

[22] = Drug excretion in human urine at 30 mg, po single dose measured at 0 to 192 hrs; assay type: ADME, organism-based; parameters: dosed compound name [14C]SB-649868; conditions: in vivo
Method in brief: as §1

[23] = Drug excretion in human urine at 30 mg, po single dose measured at 0 to 216 hrs; assay type: ADME, organism-based; parameters: dosed compound name [14C]SB-649868; conditions: in vivo
Method in brief: as §1

[24] = Drug excretion in human feces at 30 mg, po single dose measured at 0 to 24 hrs; assay type: ADME, organism-based; parameters: dosed compound name [14C]SB-649868; conditions: in vivo
Method in brief: as §1

[25] = Drug excretion in human feces at 30 mg, po single dose measured at 0 to 48 hrs; assay type: ADME, organism-based; parameters: dosed compound name [14C]SB-649868; conditions: in vivo
Method in brief: as §1

[26] = Drug excretion in human feces at 30 mg, po single dose measured at 0 to 72 hrs; assay type: ADME, organism-based; parameters: dosed compound name [14C]SB-649868; conditions: in vivo
Method in brief: as §1

[27] = Drug excretion in human feces at 30 mg, po single dose measured at 0 to 96 hrs; assay type: ADME, organism-based; parameters: dosed compound name [14C]SB-649868; conditions: in vivo
Method in brief: as §1

[28] = Drug excretion in human feces at 30 mg, po single dose measured at 0 to 120 hrs; assay type: ADME, organism-based; parameters: dosed compound name [14C]SB-649868; conditions: in vivo
Method in brief: as §1

[29] = Drug excretion in human feces at 30 mg, po single dose measured at 0 to 144 hrs; assay type: ADME, organism-based; parameters: dosed compound name [14C]SB-649868; conditions: in vivo
Method in brief: as §1

[30] = Drug excretion in human feces at 30 mg, po single dose measured at 0 to 168 hrs; assay type: ADME, organism-based; parameters: dosed compound name [14C]SB-649868; conditions: in vivo
Method in brief: as §1

[31] = Drug excretion in human feces at 30 mg, po single dose measured at 0 to 192 hrs; assay type: ADME, organism-based; parameters: dosed compound name [14C]SB-649868; conditions: in vivo
Method in brief: as §1

[32] = Drug excretion in human feces at 30 mg, po single dose measured at 0 to 216 hrs; assay type: ADME, organism-based; parameters: dosed compound name [14C]SB-649868; conditions: in vivo
Method in brief: as §1

[33] = tested on: Homo sapiens; assay: Total drug excretion in human at 30 mg, po single dose measured at 0 to 6 hrs; assay type: ADME, organism-based; parameters: dosed compound name [14C]SB-649868; conditions: in vivo
Method in brief: (§3)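 Healthy male volunteers (n=8) given single oral 30 mg (approx. 70 µCi) [14C]-labelled dose in a capsule with 160 ml water. Urine collected pre-dose, 0–6, 6–12, 12–24 h, then 24 h intervals to 216 h; feces at 24 h intervals to 216 h, homogenized 1:1 with water. Triplicate aliquots counted by LSC with quench correction and background subtraction; cumulative excretion expressed as % of dose.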

[34] = tested on: Homo sapiens; assay: Total drug excretion in human at 30 mg, po single dose measured at 0 to 12 hrs; assay type: ADME, organism-based; parameters: dosed compound name [14C]SB-649868; conditions: in vivo
Method in brief: as §1

[35] = tested on: Homo sapiens; assay: Total drug excretion in human at 30 mg, po single dose measured at 0 to 24 hrs; assay type: ADME, organism-based; parameters: dosed compound name [14C]SB-649868; conditions: in vivo
Method in brief: as §1

[36] = tested on: Homo sapiens; assay: Total drug excretion in human at 30 mg, po single dose measured at 0 to 48 hrs; assay type: ADME, organism-based; parameters: dosed compound name [14C]SB-649868; conditions: in vivo
Method in brief: as §1

[37] = tested on: Homo sapiens; assay: Total drug excretion in human at 30 mg, po single dose measured at 0 to 72 hrs; assay type: ADME, organism-based; parameters: dosed compound name [14C]SB-649868; conditions: in vivo
Method in brief: as §3

[38] = tested on: Homo sapiens; assay: Total drug excretion in human at 30 mg, po single dose measured at 0 to 96 hrs; assay type: ADME, organism-based; parameters: dosed compound name [14C]SB-649868; conditions: in vivo
Method in brief: as §3

[39] = tested on: Plasma; assay: Drug level in human plasma assessed as radioactivity treated with [14C]SB-649868 at 30 mg, po single dose after 3 hrs by HPLC-MSn analysis; assay type: ADME, organism-based; parameters: dosed compound name [14C]SB-649868; conditions: in vivo
Method in brief: (§4)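 Plasma taken 3, 12, 24 and 48 h after one oral 30 mg [14C] dose, extracted, and run on radio-HPLC: C8 column, 45 mM ammonium acetate pH 3.8 and acetonitrile gradient, 1 ml/min. Fractions collected into scintillant plates and counted 5 min. Extraction recovery measured; data corrected when recovery was <85%. Values are % of plasma radioactivity, BQL 1%; n=7 at 3 and 12 h.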

[40] = tested on: Plasma; assay: Drug level in human plasma assessed as radioactivity treated with [14C]SB-649868 at 30 mg, po single dose after 12 hrs by HPLC-MSn analysis; assay type: ADME, organism-based; parameters: dosed compound name [14C]SB-649868; conditions: in vivo
Method in brief: as §4

[41] = tested on: Plasma; assay: Drug level in human plasma assessed as radioactivity treated with [14C]SB-649868 at 30 mg, po single dose after 24 hrs by HPLC-MSn analysis; assay type: ADME, organism-based; parameters: dosed compound name [14C]SB-649868; conditions: in vivo
Method in brief: as §4

[42] = tested on: Plasma; assay: Drug level in human plasma assessed as radioactivity treated with [14C]SB-649868 at 30 mg, po single dose after 48 hrs by HPLC-MSn analysis; assay type: ADME, organism-based; parameters: dosed compound name [14C]SB-649868; conditions: in vivo
Method in brief: as §4

Cc1nc(C(=O)N[C@@H](CCCC(=O)O)CNC(=O)c2cccc3occc23)c(-c2ccc(F)cc2)s1
Compound recovery [1]: 1.1% | Compound recovery [2]: Below quantification limit

C[14c]1nc(C(=O)N2CCCC[C@H]2CNC(=O)c2cccc3occc23)c(-c2ccc(F)cc2)s1
Radiolabel recovery [3]: 87.3% | Radiolabel recovery [4]: 88.7% | Radiolabel recovery [5]: 89.7% | Radiolabel recovery [6]: 90.5% | Radiolabel recovery [7]: 91.1% | Radiolabel recovery [8]: 37.3 ugequiv.hr/ml | Radiolabel recovery [9]: 31 ugequiv.hr/ml | Radiolabel recovery [10]: 1.66 ugequiv/ml | Radiolabel recovery [11]: 4 h | Radiolabel recovery [12]: 39.3 h | Radiolabel recovery [13]: 2.3% | Radiolabel recovery [14]: 5.9% | Radiolabel recovery [15]: 8.9% | Radiolabel recovery [16]: 10.7% | Radiolabel recovery [17]: 11.3% | Radiolabel recovery [18]: 11.6% | Radiolabel recovery [19]: 11.7% | Radiolabel recovery [20]: 11.9% | Radiolabel recovery [21]: 11.9% | Radiolabel recovery [22]: 12% | Radiolabel recovery [23]: 12% | Radiolabel recovery [24]: 1.9% | Radiolabel recovery [25]: 36.8% | Radiolabel recovery [26]: 60% | Radiolabel recovery [27]: 69.6% | Radiolabel recovery [28]: 75.6% | Radiolabel recovery [29]: 76.8% | Radiolabel recovery [30]: 77.7% | Radiolabel recovery [31]: 78.5% | Radiolabel recovery [32]: 79.1% | Radiolabel recovery [33]: 2.3% | Radiolabel recovery [34]: 5.9% | Radiolabel recovery [35]: 10.8% | Radiolabel recovery [36]: 47.5% | Radiolabel recovery [37]: 71.3% | Radiolabel recovery [38]: 81.2%

Cc1nc(C(=O)N2CCCC[C@H]2CNC(=O)c2cccc(O)c2CC(=O)O)c(-c2ccc(F)cc2)s1
Compound recovery [39]: < 1 | Compound recovery [40]: 6.7% | Compound recovery [41]: 4.2% | Compound recovery [42]: < 1 | Compound recovery [1]: 10.3% | Compound recovery [2]: 1.5%

Cc1nc(C(=O)N2CCCC[C@H]2CN2C(=O)c3cccc(O)c3CC2O)c(-c2ccc(F)cc2)s1 (stereo not given in full)
Compound recovery [39]: 6% | Compound recovery [40]: 16.8% | Compound recovery [41]: 19.3% | Compound recovery [42]: 15.1% | Compound recovery [1]: 2.6% | Compound recovery [2]: 0.2%
